Data taken from article PMC3545090 (Biochemistry, 2012).
Entries after “also recorded” stand apart in the source; their conditions may differ.

Experiments:
Syk [1] = target: T1, Syk (Homo sapiens, UniProt P43405); details: cited from earlier work
Syk-EGFP = Syk-EGFP (Mus musculus, UniProt P48025); experiment: In vitro kinase assay, immobilized Syk-EGFP, ELISA-based fluorescence detection; assay type: biochemical; details: for rate of phosphorylation compared with other substrates: Syk-EGFP 6 nM, each substrate 4 μM, 5 mM MnCl2, HEPES pH 7.2 (Fig. 2b)
Summary of the method: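 Syk-EGFP immunoprecipitated from lysates of DT40 chicken B cells on anti-GFP beads. Bead-bound kinase (6 nM in the 4 μM substrate comparison) was mixed with peptide (4 μM, or a concentration range) in 500 μM ATP, 5 mM MnCl2, HEPES pH 7.2. Timed aliquots were EDTA-quenched. Neutravidin-captured peptide was probed with 4G10 anti-phosphotyrosine and HRP secondary, then read by Amplex Red (ex 532/em 590 nm). Initial velocities were fitted to a sigmoidal curve; three replicates.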

Syk Y525/526 = experiment: Western blot of Syk Y525/526 phosphorylation in primary splenic B cells; assay type: cell-based; details: mouse primary splenic B cells, anti-IgM F(ab′)2
Summary of the method: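 Mouse splenic B cells enriched by panning, at 5 × 10^6 cells/mL, pre-treated with tyrosine kinase inhibitor or DMSO vehicle. SAStide biosensor peptide (25 μM) added 15 min before anti-IgM F(ab′)2 (5 μg/mL); harvested 0, 5, 10, 15 min after. Immunoblot: 5% goat serum block 1 h; primary antibodies 1:1,000, 1 h at room temperature; HRP secondary, ECL detection.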

Syk [2] = target: T1, Syk; experiment: Western blot of Syk tyrosine phosphorylation in inhibitor-treated DG75 cells; assay type: cell-based; details: anti-IgM 5 μg/mL + H2O2 1 mM
allergic rhinitis = details: delivered intranasally; ref [31]; cited from earlier work
[3] = system: acute myelogenous leukemia; details: ref [34]; cited from earlier work
rheumatoid arthritis = details: vs placebo; ref [32]; cited from earlier work
non-Hodgkins lymphomas = details: ongoing trial, very small cohort; ref [29]; cited from earlier work
DG75 cells = experiment: Cell toxicity in DG75 cells; assay type: cell-based; details: high concentrations, in the presence of BCR activation and oxidative stress; loss of tubulin and Syk immunoblot signal
kinases = details: binding affinity for kinases; ref [30]; cited from earlier work
[4] = system: peripheral T-cell lymphoma cells; details: cells with elevated Syk Y525/Y526 phosphorylation; ref [8]; cited from earlier work
[5] = 500 μM ATP, average of three replicate experiments
[6] = different enzyme preparation and ATP concentration from this paper, ref [13b]

Sequence of Syk-EGFP (P48025 whole entry): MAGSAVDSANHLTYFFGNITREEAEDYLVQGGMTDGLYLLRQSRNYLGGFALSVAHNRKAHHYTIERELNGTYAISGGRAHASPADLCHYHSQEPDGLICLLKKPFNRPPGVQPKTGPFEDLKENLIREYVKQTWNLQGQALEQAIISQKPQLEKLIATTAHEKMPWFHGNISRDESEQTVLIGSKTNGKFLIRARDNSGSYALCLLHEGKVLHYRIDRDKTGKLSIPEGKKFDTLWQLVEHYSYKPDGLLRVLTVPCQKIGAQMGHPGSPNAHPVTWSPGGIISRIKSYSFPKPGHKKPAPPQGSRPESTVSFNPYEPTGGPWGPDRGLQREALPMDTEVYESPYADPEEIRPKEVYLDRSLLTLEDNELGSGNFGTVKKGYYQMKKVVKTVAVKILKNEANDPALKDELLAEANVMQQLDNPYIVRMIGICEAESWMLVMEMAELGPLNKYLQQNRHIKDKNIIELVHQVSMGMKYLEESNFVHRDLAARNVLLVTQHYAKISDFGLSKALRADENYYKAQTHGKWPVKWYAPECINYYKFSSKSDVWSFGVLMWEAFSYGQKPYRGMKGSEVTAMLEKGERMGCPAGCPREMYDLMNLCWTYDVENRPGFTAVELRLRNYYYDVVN

In the case of GGEDPDYEWPSAGGKbGG [Phage], the “substrate inhibition at higher concentrations” value (Syk [1]; phage display peptide, Syk, ref [13d]) is given as “greater than 20 μM” and the “rate of phosphorylation compared with other substrates” value (Syk-EGFP; [5]) is given as “more efficiently phosphorylated”.
In the case of Cc1nc(Nc2ncc(C(=O)Nc3c(C)cccc3Cl)s2)cc(N2CCN(CCO)CC2)n1 [dasatinib], the “Y525/526 phosphorylation in the presence of inhibitor (Western blot)” value (Syk Y525/526) is reported as “Y525/526 remained phosphorylated” and the “level of Syk tyrosine phosphorylation (Western blot)” value (Syk [2]) is reported as “reduction in the level of Syk tyrosine phosphorylation”.
For GGEDDEYEEVGGKbGG [Syktide], the Km (Syk [1]; [6]) is given as 3 µM and the kcat (Syk [1]; [6]) is given as 1.04 s⁻¹.
In the case of Oc1cccc(Nc2ncc(F)c(Nc3cccc(O)c3)n2)c1 [R112], the “relief of allergic rhinitis symptoms” value (allergic rhinitis) is listed as “effective for relieving allergic rhinitis symptoms”.
For GGDEEDYEEPDEPGGKbGG [SAStide], the Vmax (Syk-EGFP; SAStide at a range of concentrations, immunoprecipitated Syk-EGFP, 500 μM ATP, 5 mM MnCl2, HEPES pH 7.2, sigmoidal fit, three replicate experiments) was 11 ± 1 pmol/min, the “rate of phosphorylation compared with other substrates” value (Syk-EGFP; [5]) was “phosphorylated more rapidly than the previously reported Syktide sequence, but not as rapidly as the phage display-derived sequence; also recorded: phosphorylated more efficiently than the parent Syktide” and the substrate inhibition (Syk-EGFP; concentrations up to 100 μM, immunoprecipitated Syk-EGFP) was “no substrate inhibition at concentrations up to 100 μM”. It also gave a Km (Syk-EGFP; read-out: Khalf (substrate concentration at half of Vmax in a sigmoidal curve, analogous to Km), SAStide at a range of concentrations, immunoprecipitated Syk-EGFP, 500 μM ATP, 5 mM MnCl2, HEPES pH 7.2, sigmoidal fit, average of three replicate experiments) of 86 ± 10 µM.
For “gemtuzumab ozogamicin: therapeutic antibody conjugated to a toxin”, the “response in relation to lower Syk expression” value [3] is given as “lack of response”.
In the case of COc1cc(Nc2ncc(F)c(Nc3ccc4c(n3)N(COP(=O)(O)O)C(=O)C(C)(C)O4)n2)cc(OC)c1OC [fostamatinib], the “benefit in rheumatoid arthritis, patients receiving methotrexate” value (rheumatoid arthritis) is listed as “significant benefit (over placebo)”, the “response by lymphoma subtype” value (non-Hodgkins lymphomas) is listed as “slightly better response in chronic lymphocytic leukemia than the other types” and the response rates (non-Hodgkins lymphomas) is listed as “response rates were low overall”.
For Oc1cc(O)cc(/C=C/c2ccc(O)c(O)c2)c1 [piceatannol, 3,4,3′,5′-tetrahydroxy-trans-stilbene], the “Y525/526 phosphorylation in the presence of inhibitor (Western blot)” value (Syk Y525/526) was “Y525/526 remained phosphorylated”, the “level of Syk tyrosine phosphorylation (Western blot)” value (Syk [2]) was “reduction in the level of Syk tyrosine phosphorylation” and the “toxicity to DG75 cells” value (DG75 cells) was “toxic to DG75 cells”.
In the case of COc1cc(Nc2ncc(F)c(Nc3ccc4c(n3)NC(=O)C(C)(C)O4)n2)cc(OC)c1OC [R406], the kinase selectivity (kinases) is listed as “one of the least selective kinase inhibitors evaluated” and the apoptosis and proliferation [4] is listed as “induces apoptosis and blocks proliferation”.
